According to ChEMBL document CHEMBL4346684, “Synthesis and structure-bactericidal activity relationships of non-ketolides: 9-Oxime clarithromycin 11,12-cyclic carbonate featured with three-to eight-atom-length spacers at 3-OH” (Eur J Med Chem, 2019):
Converted amounts (≈) assume the structure as drawn. The source made the active and inactive calls. No cut-off for these calls is given here.

How the values were obtained:
Streptococcus pneumoniae [1] = experiment: Antimicrobial activity against erythromycin-susceptible Streptococcus pneumoniae ATCC 49619 incubated in CAMHB medium for 20 to 24 hrs by two-fold microbroth dilution method; assay type: functional
Streptococcus pneumoniae [2] = experiment: Antimicrobial activity against mef-encoded erythromycin resistant Streptococcus pneumoniae PU09 incubated in CAMHB medium for 20 to 24 hrs by two-fold microbroth dilution method; assay type: functional
Streptococcus pneumoniae [3] = experiment: Antimicrobial activity against constitutively erythromycin resistant Streptococcus pneumoniae PU27 expressing c-erm incubated in CAMHB medium for 20 to 24 hrs by two-fold microbroth dilution method; assay type: functional
In short: (§1)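 Purified fresh Streptococcus isolate at about 5×10^5 CFU/ml final in CAMHB with 5% horse serum, 35 °C for 20–24 h. […] Each run included ATCC strains and reference antibiotics as QC, plus an antibiotic-free growth control.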

Streptococcus pyogenes [4] = experiment: Antimicrobial activity against constitutively erythromycin resistant Streptococcus pyogenes A2 expressing c-erm incubated in CAMHB medium for 20 to 24 hrs by two-fold microbroth dilution method; assay type: functional; in short: as §1
Streptococcus pyogenes [5] = experiment: Antimicrobial activity against erythromycin-susceptible Streptococcus pyogenes A3 incubated in CAMHB medium for 20 to 24 hrs by two-fold microbroth dilution method; assay type: functional
Staphylococcus aureus [6] = experiment: Antimicrobial activity against erythromycin-susceptible Staphylococcus aureus ATCC 29213 incubated in CAMHB medium for 20 hrs by two-fold microbroth dilution method; assay type: functional; settings: ATCC 29213, 20 h
In short: (§2)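 Clinical isolates and ATCC strains, purified by plate activation and used fresh; inoculum about 5×10^5 CFU/ml final. Grown in CAMHB at 35 °C for 20 h.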

Staphylococcus aureus [7] = experiment: Antimicrobial activity against inducibly erythromycin-resistant Staphylococcus aureus PU32 expressing i-ermA incubated in CAMHB medium for 20 hrs by two-fold microbroth dilution method; assay type: functional; settings: PU32, 20 h
In short: (§3)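 Purified fresh Staphylococcus isolate at about 5×10^5 CFU/ml final in CAMHB, 35 °C for 20 h. […] Each run included ATCC strains and reference antibiotics as QC, plus an antibiotic-free growth control.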

Staphylococcus aureus [8] = experiment: Antimicrobial activity against constitutively erythromycin resistant Staphylococcus aureus PU20 expressing c-ermC incubated in CAMHB medium for 20 hrs by two-fold microbroth dilution method; assay type: functional; settings: PU20, 20 h; in short: as §3
Staphylococcus aureus [9] = experiment: Antimicrobial activity against inducibly erythromycin resistant Staphylococcus aureus PU64 expressing i-ermA incubated in CAMHB medium for 20 hrs by two-fold microbroth dilution method; assay type: functional; settings: PU64, 20 h; in short: as §3
[10] = test system: Staphylococcus epidermidis; experiment: Antimicrobial activity against Staphylococcus epidermidis E1 incubated in CAMHB medium for 20 hrs by two-fold microbroth dilution method; assay type: functional; settings: E1, 20 h; in short: as §2
Streptococcus pneumoniae [11] = experiment: Bactericidal activity against erythromycin-susceptible Streptococcus pneumoniae ATCC 49619 assessed as reduction in colony formation incubated in CAMHB medium for 20 to 24 hrs followed by 24 hrs subculturing in the medium without test compound; assay type: functional
Streptococcus pneumoniae [12] = experiment: Ratio of MBC to MIC for erythromycin-susceptible Streptococcus pneumoniae ATCC 49619; assay type: functional
Streptococcus pneumoniae [13] = experiment: Bactericidal activity against mef-encoded erythromycin resistant Streptococcus pneumoniae PU09 assessed as reduction in colony formation incubated in CAMHB medium for 20 to 24 hrs followed by 24 hrs subculturing in the medium without test compound; assay type: functional
Streptococcus pneumoniae [14] = experiment: Ratio of MBC to MIC for mef-encoded erythromycin resistant Streptococcus pneumoniae PU09; assay type: functional
Streptococcus pyogenes [15] = experiment: Antimicrobial activity against inducibly erythromycin resistant Streptococcus pyogenes 01-968 expressing i-ermA incubated in CAMHB medium for 20 to 24 hrs by two-fold microbroth dilution method; assay type: functional
Streptococcus pyogenes [16] = experiment: Bactericidal activity against inducibly erythromycin resistant Streptococcus pyogenes 01-968 expressing i-ermA assessed as reduction in colony formation incubated in CAMHB medium for 20 to 24 hrs followed by 24 hrs subculturing in the medium without test compound; assay type: functional
Streptococcus pyogenes [17] = experiment: Ratio of MBC to MIC for inducibly erythromycin resistant Streptococcus pyogenes 01-968 expressing i-ermA; assay type: functional
Staphylococcus aureus [18] = experiment: Antimicrobial activity against constitutively erythromycin resistant and methicillin resistant Staphylococcus aureus PU20 expressing c-ermC incubated in CAMHB medium for 20 hrs by two-fold microbroth dilution method; assay type: functional; settings: PU20, 20 h
In short: (§4)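 Purified fresh Staphylococcus isolate at about 5×10^5 CFU/ml final in CAMHB, 35 °C for 20 h. Each run included ATCC strains and reference antibiotics as QC, plus an antibiotic-free growth control.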

Staphylococcus aureus [19] = experiment: Bactericidal activity against constitutively erythromycin resistant and methicillin-resistant Staphylococcus aureus PU20 expressing c-ermC assessed as reduction in colony formation incubated in CAMHB medium for 20 hrs followed by 24 hrs subculturing in the medium without test compound; assay type: functional
Staphylococcus aureus [20] = experiment: Antimicrobial activity against inducibly erythromycin-resistant and methicillin resistant Staphylococcus aureus PU32 expressing i-ermA incubated in CAMHB medium for 20 hrs by two-fold microbroth dilution method; assay type: functional; settings: PU32, 20 h; in short: as §4
Staphylococcus aureus [21] = experiment: Bactericidal activity against inducibly erythromycin-resistant and methicillin resistant Staphylococcus aureus PU32 expressing i-ermA assessed as reduction in colony formation incubated in CAMHB medium for 20 hrs followed by 24 hrs subculturing in the medium without test compound; assay type: functional
Staphylococcus aureus [22] = experiment: Ratio of MBC to MIC for inducibly erythromycin-resistant and methicillin resistant Staphylococcus aureus PU32 expressing i-ermA; assay type: functional
Moraxella catarrhalis [23] = experiment: Antimicrobial activity against erythromycin-susceptible Moraxella catarrhalis 13L332 incubated in CAMHB medium for 20 hrs by two-fold microbroth dilution method; assay type: functional; settings: 13L332, 20 h; in short: as §2
Moraxella catarrhalis [24] = experiment: Bactericidal activity against erythromycin-susceptible Moraxella catarrhalis 13L332 assessed as reduction in colony formation incubated in CAMHB medium for 20 hrs followed by 24 hrs subculturing in the medium without test compound; assay type: functional
Moraxella catarrhalis [25] = experiment: Ratio of MBC to MIC for erythromycin-susceptible Moraxella catarrhalis 13L332; assay type: functional
Haemophilus influenzae [26] = experiment: Antimicrobial activity against azithromycin-susceptible Haemophilus influenzae ATCC 49247 incubated in HTM broth medium for 20 to 24 hrs by two-fold microbroth dilution method; assay type: functional
Haemophilus influenzae [27] = experiment: Bactericidal activity against azithromycin-susceptible Haemophilus influenzae ATCC 49247 assessed as reduction in colony formation incubated in HTM broth medium for 20 to 24 hrs followed by 24 hrs subculturing in the medium without test compound; assay type: functional
Haemophilus influenzae [28] = experiment: Ratio of MBC to MIC for azithromycin-susceptible Haemophilus influenzae ATCC 49247; assay type: functional
Staphylococcus aureus [29] = experiment: Ratio of MBC to MIC for constitutively erythromycin resistant and methicillin-resistant Staphylococcus aureus PU20 expressing c-ermC; assay type: functional
Streptococcus pneumoniae [30] = experiment: Bactericidal activity against erythromycin-susceptible Streptococcus pneumoniae ATCC 49619 assessed as log reduction in bacterial CFU at 1 to 16XMIC incubated for 1 to 24 hrs by broth dilution method; assay type: functional
In short: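 Samples taken at 1, 2, 4, 6, 8, 12, 24 h, diluted and plated, colonies counted after 20-24 h at 35 °C; log CFU plotted against time. Detection limit 300 CFU/mL.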

Streptococcus pneumoniae [31] = experiment: Bactericidal activity against mef-encoded erythromycin resistant Streptococcus pneumoniae PU09 at 1 to 16xMIC incubated for 1 to 24 hrs by broth dilution method; assay type: functional, organism-based
In short: (§5)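 Samples were taken at 1, 2, 4, 6, 8, 12 and 24 h, diluted and subcultured at 35 °C for 20–24 h. Colonies were counted and log CFU plotted against time; detection limit 300 CFU/mL.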

Streptococcus pyogenes [32] = experiment: Bactericidal activity against inducibly erythromycin resistant Streptococcus pyogenes 01-968 expressing i-ermA at 1XMIC incubated for 12 hrs by broth dilution method; assay type: functional, organism-based; in short: as §5
Streptococcus pyogenes [33] = experiment: Bactericidal activity against inducibly erythromycin resistant Streptococcus pyogenes 01-968 expressing i-ermA at 1XMIC incubated for 24 hrs by broth dilution method; assay type: functional, organism-based; in short: as §5

| Compound | MIC (Streptococcus pneumoniae [1]) [µg/mL] | MIC (Streptococcus pneumoniae [2]) [µg/mL] | MIC (Streptococcus pneumoniae [3]) [µg/mL] | MIC (Streptococcus pyogenes [4]) [µg/mL] | MIC (Streptococcus pyogenes [5]) [µg/mL] | MBC (Streptococcus pneumoniae [11]) [µg/mL] | Ratio (Streptococcus pneumoniae [12]) | MBC (Streptococcus pneumoniae [13]) [µg/mL] | Ratio (Streptococcus pneumoniae [14]) | MIC (Streptococcus pyogenes [15]) [µg/mL] | MBC (Streptococcus pyogenes [16]) [µg/mL] | Ratio (Streptococcus pyogenes [17]) | MIC (Staphylococcus aureus [18]) [µg/mL] | MBC (Staphylococcus aureus [19]) [µg/mL] | MIC (Staphylococcus aureus [20]) [µg/mL] | MBC (Staphylococcus aureus [21]) [µg/mL] | Ratio (Staphylococcus aureus [22]) | MIC (Haemophilus influenzae [26]) [µg/mL] | MBC (Haemophilus influenzae [27]) [µg/mL] | Ratio (Haemophilus influenzae [28]) | other results |
| --- | --- | --- | --- | --- | --- | --- | --- | --- | --- | --- | --- | --- | --- | --- | --- | --- | --- | --- | --- | --- | --- |
| CC[C@H]1OC(=O)[C@H](C)[C@@H](O[C@H]2C[C@@](C)(OC)[C@@H](O)[C@H](C)O2)[C@H](C)[C@@H](O[C@@H]2O[C@H](C)C[C@H](N(C)C)[C@H]2O)[C@](C)(OC)C[C@@H](C)C(=O)[C@H](C)[C@@H](O)[C@]1(C)O [CLARITHROMYCIN] | 0.06 to 0.064 (≈ 0.0802 to 0.0856 µM) | 4 (≈ 5.35 µM) | 4 (≈ 5.35 µM) | 128 (≈ 171 µM) | ≤ 0.032 | 0.125 to 0.25 (≈ 0.167 to 0.334 µM) | 2 - 4 | 8 to 32 (≈ 10.7 to 42.8 µM) | 2 - 8 | 1 to 8 (≈ 1.34 to 10.7 µM) | 8 to 64 (≈ 10.7 to 85.6 µM) | >8 | > 256 | > 256 | 32 (≈ 42.8 µM) | > 256 | >8 | 4 (≈ 5.35 µM) | 8 (≈ 10.7 µM) | 2 | MIC (Staphylococcus aureus [6]): 0.25 µg/mL (≈ 0.334 µM); MIC (Staphylococcus aureus [7]): > 256 µg/mL; MIC (Staphylococcus aureus [8]): > 256 µg/mL; MIC (Staphylococcus aureus [9]): > 256 µg/mL; MIC [10]: > 256 µg/mL; MIC (Moraxella catarrhalis [23]): 0.031 µg/mL (≈ 0.0414 µM); MBC (Moraxella catarrhalis [24]): 0.125 µg/mL (≈ 0.167 µM); Ratio (Moraxella catarrhalis [25]): 4 |
| CC[C@H]1OC(=O)[C@H](C)[C@@H](OC(=O)CCNCCCCc2cccnc2)[C@H](C)[C@@H](O[C@@H]2O[C@H](C)C[C@H](N(C)C)[C@H]2O)[C@](C)(OC)C[C@@H](C)/C(=N\OC)[C@H](C)[C@H]2OC(=O)O[C@@]21C | 1 (≈ 1.18 µM) | 2 (≈ 2.36 µM) |  |  |  | 4 (≈ 4.71 µM) | 4 | 4 (≈ 4.71 µM) | 2 | 64 (≈ 75.4 µM) | 128 (≈ 151 µM) | 2 | 256 (≈ 302 µM) | 256 (≈ 302 µM) | 128 (≈ 151 µM) | > 256 |  | 128 (≈ 151 µM) | 256 (≈ 302 µM) | 2 | Ratio (Staphylococcus aureus [29]): 1 |
| CC[C@H]1OC(=O)[C@H](C)[C@@H](OC(=O)CCNCCCc2ccc(-n3ccnc3)cc2)[C@H](C)[C@@H](O[C@@H]2O[C@H](C)C[C@H](N(C)C)[C@H]2O)[C@](C)(OC)C[C@@H](C)/C(=N\OC)[C@H](C)[C@H]2OC(=O)O[C@@]21C | 2 (≈ 2.22 µM) | 4 (≈ 4.44 µM) |  |  |  | 4 (≈ 4.44 µM) | 2 | 8 (≈ 8.89 µM) |  | 16 (≈ 17.8 µM) | 32 (≈ 35.6 µM) | 2 | 64 (≈ 71.1 µM) | > 256 | 64 (≈ 71.1 µM) | 128 (≈ 142 µM) | 2 | 256 (≈ 284 µM) | 256 (≈ 284 µM) | 1 | Ratio (Staphylococcus aureus [29]): >4 |
| CC[C@H]1OC(=O)[C@H](C)C(=O)[C@H](C)[C@@H](O[C@@H]2O[C@H](C)C[C@H](N(C)C)[C@H]2O)[C@](C)(OC)C[C@@H](C)C(=O)[C@H](C)[C@H]2N(CCCCn3cnc(-c4cccnc4)c3)C(=O)O[C@]12C [TELITHROMYCIN] |  | 0.25 to 1 (≈ 0.308 to 1.23 µM) | ≤ 0.032 | 32 (≈ 39.4 µM) | ≤ 0.032 | 0.031 to 0.125 (≈ 0.0382 to 0.154 µM) | 1 - 4 | 1 to 4 (≈ 1.23 to 4.93 µM) | 4 - 8 | 0.031 to 0.062 (≈ 0.0382 to 0.0764 µM) | 0.13 to 0.5 (≈ 0.16 to 0.616 µM) | 4 - 8 | > 256 | > 256 | 0.25 (≈ 0.308 µM) | 1 to 2 (≈ 1.23 to 2.46 µM) | >=4 - 8 |  |  |  | MIC (Staphylococcus aureus [6]): 0.125 µg/mL (≈ 0.154 µM); MIC (Staphylococcus aureus [7]): 0.125 µg/mL (≈ 0.154 µM); MIC (Staphylococcus aureus [8]): > 256 µg/mL; MIC (Staphylococcus aureus [9]): 0.125 µg/mL (≈ 0.154 µM); MIC [10]: 0.125 µg/mL (≈ 0.154 µM); MIC (Moraxella catarrhalis [23]): 0.125 µg/mL (≈ 0.154 µM); MBC (Moraxella catarrhalis [24]): 0.5 µg/mL (≈ 0.616 µM); Ratio (Moraxella catarrhalis [25]): 4; Activity (Streptococcus pneumoniae [30]): 3 log10CFU; Activity (Streptococcus pneumoniae [31]): Active; Activity (Streptococcus pyogenes [32]): Active; Activity (Streptococcus pyogenes [33]): inactive |
